Data as given in PubChem BioAssay.
The source made the active and inactive calls.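 How the source made its calls, unless noted: active means Her2 level under about 52% in both replicate screens, with viability over 70% of control (limit read from the data); inconclusive means Her2 under the limit in one screen only, or viability under 70%; inactive means Her2 level above the set limit.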

Tests used:
[1] = reducers of endogenous Her2 protein level, primary screen, SKBR3 breast tumor cells, AlphaScreen, ATP viability (AID 461); settings: 18-24 h, measured here: SKBR3 viability, ATP luminescence, at 10 µM;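 on Her2 level: lower value means less Her2 protein in the cells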;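 on viability: percent of carrier control wells set as 100% viability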
[2] = target: Receptor tyrosine-protein kinase erbB-2 (Homo sapiens) (UniProt P04626); assay: as above; settings: 18-24 h, at 10 µM, stronger effect = lower value
[3] = SK-BR-3 cell growth inhibitors, pilot screen, 24 h, human (AID 572;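 active means viability at or below 10% of carrier control in both of two separate runs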;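 further: compound exposure lasted between 18 and 24 h rather than exactly 24 h; 100% = carrier-treated control wells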); settings: SK-BR-3 viability, CellTiter-Glo luminescence, at 10 µM, stronger effect = lower value
[4] = HUVEC growth inhibition – cell-based, human, primary screen (AID 575;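 active means viability at or below 30% in both replicate assays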;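 further: 100% = median of untreated cell wells with 0.1% DMSO on each plate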); settings: HUVEC proliferation, CellTiter-Glo luminescence, 72 h; at 10 µM; stronger effect = lower value
Outline: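 Test system: primary human umbilical vein endothelial cells. Quantity: 1250 cells/well. Compound: single 10 µM dose, 0.1% DMSO, from 5x medium stock. Timing: 72 h treatment at 37 °C. Detection: ATP-based CellTiter-Glo luminescent read. Benchmarks: vehicle and MePR control wells. Format: 384-well plates coated with collagen.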

[5] = reversal of MRP1-mediated doxorubicin resistance, pilot screen, H69AR cells, doxorubicin co-treatment (AID 601;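 active means viability loss from added drug above about 55%, and viability with drug at most 40%, in both replicates, limit read from the data, passing the limit was not always enough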); settings: CellTiter-Glo, 72 h, at 10 µM; for differential viability (reversal): stronger effect = higher value
[6] = 384-well plate pilot, post-Golgi transport modulator project, inhibition of yeast transport mutant growth (AID 636; in the data active means inhibition above about 31%); settings: absorbance 615 nm, about 18 h, stronger effect = higher value
[7] = growth suppression of yeast trafficking mutant, preliminary HTS, modulators of trafficking downstream of Golgi apparatus project, 1536-format plate, OD 615 nm (AID 637; in the data active means inhibition above about 30%); settings: yeast transport mutant growth, absorbance 615 nm, 18 h; stronger effect = higher value
[8] = growth inhibitors of H69AR lung tumor, primary screen, human, duplicate replicates (AID 580;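 active means viability at or under a set limit in both replicates, limit being median viability minus 3 SD, cut at about 48% in these data, passing the limit was not always enough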;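 further: 100% = mean luminescence of untreated wells and 0% = no signal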); settings: H69AR lung tumor cells viability, ATP luminescence, 72 h; at 10 µM; stronger effect = lower value
[9] = H69AR cells + 2 uM doxorubicin, measured here: viability with 2 uM doxorubicin, stronger effect = lower value
[10] = H69AR cells, compound alone cytotoxicity

Sequence of Receptor tyrosine-protein kinase erbB-2 (Homo sapiens) (P04626 whole entry, looked up): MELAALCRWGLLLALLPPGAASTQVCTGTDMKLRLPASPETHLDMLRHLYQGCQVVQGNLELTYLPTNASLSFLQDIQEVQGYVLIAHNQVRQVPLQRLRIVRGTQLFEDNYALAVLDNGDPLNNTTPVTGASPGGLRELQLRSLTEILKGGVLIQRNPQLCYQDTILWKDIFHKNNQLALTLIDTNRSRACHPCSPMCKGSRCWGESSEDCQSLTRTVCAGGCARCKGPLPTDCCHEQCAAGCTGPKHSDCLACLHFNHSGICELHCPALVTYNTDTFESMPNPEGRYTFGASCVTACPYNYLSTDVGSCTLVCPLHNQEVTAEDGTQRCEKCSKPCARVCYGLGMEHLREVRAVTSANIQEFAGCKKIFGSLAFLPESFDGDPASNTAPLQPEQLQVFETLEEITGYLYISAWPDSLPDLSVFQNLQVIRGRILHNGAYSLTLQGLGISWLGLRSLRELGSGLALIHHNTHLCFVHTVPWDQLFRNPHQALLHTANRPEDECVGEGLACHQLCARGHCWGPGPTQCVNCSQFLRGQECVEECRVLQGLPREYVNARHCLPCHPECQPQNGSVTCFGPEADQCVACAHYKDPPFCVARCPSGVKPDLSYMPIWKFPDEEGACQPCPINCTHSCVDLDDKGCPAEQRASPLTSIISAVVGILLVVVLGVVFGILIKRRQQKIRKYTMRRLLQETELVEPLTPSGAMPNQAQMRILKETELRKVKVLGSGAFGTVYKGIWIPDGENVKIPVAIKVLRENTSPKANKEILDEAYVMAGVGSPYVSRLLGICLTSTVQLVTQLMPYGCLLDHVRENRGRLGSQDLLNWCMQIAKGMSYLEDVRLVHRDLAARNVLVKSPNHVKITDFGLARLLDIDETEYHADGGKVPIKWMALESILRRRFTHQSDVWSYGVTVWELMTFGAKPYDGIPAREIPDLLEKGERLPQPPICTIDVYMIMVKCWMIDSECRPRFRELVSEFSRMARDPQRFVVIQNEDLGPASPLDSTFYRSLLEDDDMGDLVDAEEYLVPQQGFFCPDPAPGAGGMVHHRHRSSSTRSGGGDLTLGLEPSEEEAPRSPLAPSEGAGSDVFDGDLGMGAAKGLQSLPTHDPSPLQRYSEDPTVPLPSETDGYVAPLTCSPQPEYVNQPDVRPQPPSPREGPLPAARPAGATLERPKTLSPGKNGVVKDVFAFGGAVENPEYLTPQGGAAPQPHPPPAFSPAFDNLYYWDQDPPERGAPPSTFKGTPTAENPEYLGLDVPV

| Structure (SMILES) | viability [1] [%] | Her2 level [2] | viability [3] | viability [4] | differential viability (reversal) ([5]; H69AR cells + 2 uM doxorubicin) | viability [5, 9] [%] | viability [5, 10] [%] | inhibition [6] | inhibition [7] | viability [8] |
| --- | --- | --- | --- | --- | --- | --- | --- | --- | --- | --- |
| COc1ccc(C(C)(C)C)cc1NC(=O)Nc1ccc2c(c1)OCO2 | 108 | 89.5% (inactive) | 108% (inactive) | 64.8% (inactive) | -12% (inactive) | 57.2 | 45.3 | -1.18% (inactive) | 23.4% (inactive) |  |
| O=C(CSc1n[nH]c(-c2ccco2)n1)Nc1sc2c(c1C(=O)Nc1ccccc1)CCCC2 | 99.5 | 99% (inactive) | 99.5% (inactive) |  | -13% (inactive) | 78.9 | 65.9 | -4.42% (inactive) | -10.7% (inactive) | 65.9% (inactive) |
| O=C(O)CCc1cc(I)c(Oc2ccc(O)c(I)c2)c(I)c1 | 104 | 76.5% (inactive) | 104% (inactive) |  | 3.29% (inactive) | 98.8 | 102 |  |  | 102% (inactive) |
| O=C(Nc1ccc(F)cc1)N(Cc1ccco1)Cc1cc2cc3c(cc2[nH]c1=O)OCO3 | 86.5 | 90.5% (inactive) | 86.5% (inactive) | 58.7% (inactive) | 35.4% (inactive) | 19.6 | 55 | -6.32% (inactive) | -12.8% (inactive) |  |
| CCCOc1ccccc1C1CC(=O)Nc2cc3c(cc21)OCCO3 (configuration not stated) | 84 | 67% (inactive) | 84% (inactive) |  | -39.2% (inactive) | 73.5 | 34.3 | -4.93% (inactive) | -2.3% (inactive) | 34.3% (active) |
| Cc1ccc(C(=O)/C=C/Nc2cccc(O)c2)cc1 | 111 | 76% (inactive) | 111% (inactive) |  | 3.02% (inactive) | 82.1 | 85.1 | -7.03% (inactive) | -1.83% (inactive) | 85.1% (inactive) |
| CO[C@H]1C=CO[C@@]2(C)Oc3c(C)c(O)c4c(O)c(c(C=NN5CCN(C)CC5)c(O)c4c3C2=O)NC(=O)C(C)=CC=C[C@H](C)[C@H](O)[C@@H](C)[C@@H](O)[C@@H](C)[C@H](OC(C)=O)[C@@H]1C | 90.5 | 85.5% (inactive) | 90.5% (inactive) |  | 1.53% (inactive) | 87.3 | 88.9 |  |  | 88.9% (inactive) |
| CCOC(=O)c1c(NC(=O)Cn2c(C)nc3ccccc32)sc2c1CCC2 | 107 | 107% (inactive) | 107% (inactive) | 63% (inactive) | 3.14% (inactive) | 54.7 | 57.8 | -4.53% (inactive) | -0.97% (inactive) |  |
| Cc1cc(O)c(-c2cc(C(=O)Nc3ccc(S(=O)(=O)N4CCOCC4)cc3)[nH]n2)cc1C | 120 | 41% (active) | 120% (inactive) |  | -21.6% (inactive) | 59.2 | 37.6 | -5.14% (inactive) | -5.08% (inactive) | 37.6% (active) |
| COc1ccc(CC(=O)NCc2cccs2)cc1 | 90 | 103% (inactive) | 90% (inactive) | 60.6% (inactive) | -17.3% (inactive) | 77.9 | 60.5 | -4% (inactive) | -8.03% (inactive) |  |
| CCOc1cccc(-n2nnnc2-c2ccc(OC)cc2)c1 | 107 | 90% (inactive) | 107% (inactive) | 49.9% (inactive) | -47.9% (inactive) | 60.4 | 12.5 | -1.04% (inactive) | -4.6% (inactive) |  |
| CCOC(=O)c1ccc(N=Cc2nc(-c3ccccc3)oc2OC(C)=O)cc1 | 106 | 75.5% (inactive) | 106% (inactive) |  | -5.29% (inactive) | 23.2 | 17.9 | -4.47% (inactive) | -2.38% (inactive) | 17.9% (active) |
| CC(C)C(=O)Nc1ccc(C(=O)NCc2cccnc2)cc1 | 107 | 108% (inactive) | 107% (inactive) | 118% (inactive) | -61.7% (inactive) | 72.5 | 10.8 | 4.42% (inactive) | -7.14% (inactive) |  |
| CCOc1cc(NC(=O)c2ccco2)c(OCC)cc1NC(=O)CCc1ccc(OC)cc1 | 89 | 88% (inactive) | 89% (inactive) |  | -9.95% (inactive) | 88.6 | 78.7 | 2% (inactive) | 1.31% (inactive) | 78.7% (inactive) |
| Nc1nc(N2CCN(C/C=C/c3ccccc3)CC2)nc2ccccc12 | 80.5 | 98.5% (inactive) | 80.5% (inactive) |  | 5.93% (inactive) | 86.1 | 92 | -5.07% (inactive) | -2.13% (inactive) | 92% (inactive) |
| Oc1ccc(N2CCN(C(c3ccncc3)c3nnnn3C3CCCC3)CC2)cc1 (configuration not stated) | 76 | 82.5% (inactive) | 76% (inactive) |  | 4.33% (inactive) | 87.6 | 91.9 | -5.2% (inactive) | 2.58% (inactive) | 91.9% (inactive) |
| COc1cc(C(=O)Nc2nc(-c3cccs3)cs2)cc(OC)c1OC | 86 | 82% (inactive) | 86% (inactive) |  | -14.2% (inactive) | 37.2 | 22.9 | 1.51% (inactive) | 23.6% (inactive) | 22.9% (active) |
| CC(C)C[C@H]1C(=O)N2CCC[C@H]2[C@]2(O)O[C@](NC(=O)[C@@H]3C=C4c5cccc6[nH]c(Br)c(c56)CC4N(C)C3)(C(C)C)C(=O)N12 (some centres not stated) | 138 | 71% (inactive) | 138% (inactive) |  | 11.8% (inactive) | 72.4 | 84.2 |  |  | 84.2% (inactive) |
| COc1cccc(Cn2c(-c3nonc3N)nc3ccccc32)c1 | 93.5 | 82% (inactive) | 93.5% (inactive) | 58.2% (inactive) | -46.7% (inactive) | 62.7 | 16 | -2.6% (inactive) | -2.06% (inactive) |  |
| CC(C)Cc1nc(N2CCN(C(=O)c3ccco3)CC2)c(C#N)c2c1CCC2 | 172 | 93% (inactive) | 172% (inactive) |  | 2.99% (inactive) | 81.5 | 84.5 | -6.71% (inactive) | 1.15% (inactive) | 84.5% (inactive) |
| COc1ccc(C)cc1NC(=O)CCC(=O)Nc1ccc2nc(N3CCN(C)CC3)cc(C)c2c1 | 70.5 | 123% (inactive) | 70.5% (inactive) |  | 6.93% (inactive) | 86.2 | 93.2 | 3.95% (inactive) | -6.17% (inactive) | 93.2% (inactive) |
| CN(C)CC(O)COc1ccc(-c2ccc(C#N)cc2)cc1 (configuration not stated) | 79.5 | 109% (inactive) | 79.5% (inactive) |  | 14.3% (inactive) | 81.8 | 96 | 0.27% (inactive) | -6.61% (inactive) | 96% (inactive) |
| Cc1nc2cc(N3CCCCC3)c(NC(=O)c3cccnc3)cc2c(=O)n1Cc1ccccc1 | 64 | 67.5% (inactive) | 64% (inactive) |  | 6.91% (inactive) | 22 | 28.9 | 2.11% (inactive) | -8.33% (inactive) | 28.9% (active) |
| COc1ccc(-c2cc3c(=O)n(CC(=O)NC4CCN(Cc5ccccc5)CC4)ncn3n2)cc1 | 75 | 103% (inactive) | 75% (inactive) |  | -0.715% (inactive) | 75 | 74.2 | -5.66% (inactive) | -0.83% (inactive) | 74.2% (inactive) |
| Cc1cccc(NC(=O)c2cc(NC(=O)c3ccco3)ccc2N2CCCCC2)c1 | 85 | 80.5% (inactive) | 85% (inactive) |  | 17.8% (inactive) | 48 | 65.9 | -4.4% (inactive) | 2.46% (inactive) | 65.9% (inactive) |
| Oc1ccccc1-c1cc(C(F)(F)C(F)F)[nH]n1 | 97 | 93% (inactive) | 97% (inactive) |  | 11.3% (inactive) | 87.1 | 98.3 | -2.69% (inactive) | 2.83% (inactive) | 98.3% (inactive) |
| CCOc1ccc2nc(NC(=O)C(NS(=O)(=O)c3cccs3)C(C)C)sc2c1 (configuration not stated) | 116 | 68.5% (inactive) | 116% (inactive) |  | 11.7% (inactive) | 75 | 86.7 | 0% (inactive) | -1.9% (inactive) | 86.7% (inactive) |
